Measured values as given in ChEMBL document CHEMBL4513216, “Probing the Open Global Health Chemical Diversity Library for Multistage-Active Starting Points for Next-Generation Antimalarials” (ACS Infect Dis, 2020).

Assay: Toxicity liver stage against HepG2, at 10uM
Format: cell-based
Design: test concentration 10 uM, cell line HepG2-A16-CD81EGFP
Settings: human, HepG2-A16-CD81EGFP cells; read-out: INHIBITION
Summary of the method: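 Uninfected HepG2-A16-CD81EGFP cells, 3 × 10^3 per well, 1536-well, plated on prespotted compound at 10 μM final, parasite-free screening media added to match infected plates; puromycin 10 μM positive, DMSO 0.5% negative; run in parallel with 48 h PbLuc assay at 37 °C, 5% CO2; viability by CellTiter-Glo luminescence, normalized to controls.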

| SMILES | cytotoxicity at 10 µM |
| --- | --- |
| CNC(=O)Cc1noc(Cc2cccc(Cl)c2)n1 | 0.335% |
| Cc1nc(CN(Cc2cccnc2)Cc2ccsc2)c[nH]1 | 0.935% |
| Cc1nc(CN2CCCN(Cc3nc4ccccc4o3)CC2)no1 | 12.3% |
| O=C(c1cscn1)N(CCCO)S(=O)(=O)c1cccs1 | -11.3% |
| O=C(NCCNc1ncccn1)c1ccc(OCc2ccccc2)nc1 | 17% |
| CN(C)Cc1nn(C)c2c1CCN(C(=O)CC1CC1)C2 | -3.86% |
| CCc1nc(CC(=O)N2CCC(C(=O)N3CCCCC3)CC2)cs1 | 4.92% |
| O=C(O)CN1CCCC2(CCN2Cc2cccc(F)c2)C1 (stereo unspecified) | -108% |
| Cc1cc(F)c(C(C(=O)O)N2CCN(Cc3ccccn3)CC2)cc1Cl (stereo unspecified) | 4.2% |
| CN(C)CC(=O)N1CCc2onc(Cn3cccn3)c2C1 | -3.83% |
| Cc1cnc(N2C[C@H]3CN(Cc4csc(C)n4)C(=O)[C@H]3C2)nc1 | 12% |
| Cc1cc(=O)[nH]c(CCNC(=O)C(c2ccc(F)cc2)N(C)C)n1 (stereo unspecified) | -9.78% |
| Cc1cc(C)n(C2CCCN(C(=O)c3ccc(N(C)C)nc3)C2)n1 (stereo unspecified) | -4.26% |
| CCOCC(O)CN1CCN(C(=O)c2cccc(F)c2)CC1 (stereo unspecified) | -11.1% |
| CCN(CC)CCCNc1nccc(-c2cn(C)nc2C)n1 | -2.92% |
| CC(CNC(=O)c1cccc(C#N)c1)N1CCc2ccccc21 (stereo unspecified) | -16.3% |
| O=C(CCc1ccncc1)N1CCCC(N2CCNC2=O)C1 (stereo unspecified) | 2.71% |
| CC(C(=O)N(C)C)N1CCCN(C(=O)Oc2ccccc2)CC1 (stereo unspecified) | -0.37% |
| Cc1ccc(CN2CCC3(CC(C(=O)NCC4CC4)=NO3)C2)cc1C (stereo unspecified) | 3.84% |
| Cc1ccccc1C(C(=O)N(C)Cc1cnn(C)c1)N(C)C (stereo unspecified) | -0.837% |
| CNC(=O)c1cn[nH]c1C1(C)CCCN(Cc2nccn2C(C)C)C1 (stereo unspecified) | -2.73% |
| Cc1cc2cccc(C(=O)N3CC[C@@H](N)[C@H](O)C3)c2o1 | -0.193% |
| c1nc2onc(C3CC3)c2cc1-c1nnc(C2CC2)o1 | 8.03% |

| SMILES | cytotoxicity at 10 µM |
| --- | --- |
| Fc1ccccc1CN1CCC(c2n[nH]c(C3CC3)n2)CC1 | 6.21% |
| CC(C)C1CN(S(C)(=O)=O)CCCN1Cc1ccc(F)cc1 (stereo unspecified) | 1.81% |
| O=C1NC2(Nc3ncccc31)C(=O)Nc1c2ccc(Cl)c1F (stereo unspecified) | 9.06% |
| CCOC(=O)C1CCN(c2cc(C(=O)N3CCOCC3)nc(C)n2)CC1 | -1.07% |
| COc1ccc(NC(=O)CN2CCS(=O)(=O)CC2)cn1 | 11.8% |
| CCn1cc(CN(C)S(=O)(=O)c2cnn(CC)c2C)c(C)n1 | 3.13% |
| Cc1nn(C)cc1C1CC(=O)Nc2c1cnn2C(C)C (stereo unspecified) | -4.31% |
| O=C1CCCCN1c1cccc(CNC2CCCC2)c1 | 6.86% |
| CN(C(=O)CCc1ccsc1)S(C)(=O)=O | 0.347% |
| CSC(C)C(=O)NCc1ccc(-n2cncn2)nc1 (stereo unspecified) | 3.28% |
| O=C(O)[C@]12CCCN(Cc3cccnc3)[C@@H]1CCN(c1cnccn1)C2 | 4.63% |
| Cc1cc(N2C[C@H](C3CC3)[C@@H](N)C2)nc(N2CCCCC2)n1 | -15.6% |
| Cn1ccc(CN2CCCC23CCN(Cc2cccc(F)c2)CC3)n1 | -103% |
| O=C(O)c1ccc(CC2CCN(S(=O)(=O)N3CCOCC3)C2)cc1 (stereo unspecified) | 1.62% |
| CCN(Cc1cnn(C)c1)C[C@H]1CC[C@@H](Cc2ccc(C#N)cc2)O1 | 5.78% |
| CCOCC1CN(Cc2cnn(C)c2)Cc2cnn(C)c21 (stereo unspecified) | -89.6% |
| COCCCC1(CO)CCCN(C(=O)c2cnc(C3CC3)nc2)C1 (stereo unspecified) | -39.7% |
| CNC(=O)[C@H]1C[C@H]2OCC[C@H]2N(CCOc2ccc(Cl)cc2)C1 | -104% |
| O=C(NCc1ccc2c(c1)OCO2)c1ccc(N2CCCCC2)nn1 | -9.7% |
| Cc1nc(CNc2cccc(Cl)c2Cl)cs1 | 11.4% |
| COCc1cccc(S(=O)(=O)NCc2cnn(C)c2C)c1 | -4.02% |
| Cc1nn(C)cc1-c1ccnc(N(C)Cc2noc(C(C)C)n2)n1 | 1.41% |
| COCc1noc(Cn2ncn3cccc3c2=O)n1 | -5.56% |

| SMILES | cytotoxicity at 10 µM |
| --- | --- |
| O=C(c1cnns1)N1CCN(c2ccc(F)cc2Cl)CC1 | -145% |
| Cc1cnn(C2CCCN(C(=O)CCCn3ccnc3C)C2)c1 (stereo unspecified) | -18.3% |
| CC(C)c1cc(C(=O)NCC2CCCN(c3ncccn3)C2)n(C)n1 (stereo unspecified) | 17.2% |
| CNc1cc(C2CN(Cc3cccnc3NC)CCO2)nc(C)n1 (stereo unspecified) | 2.93% |
| O=C(c1ccn(-c2cccc(Cl)c2)n1)N1CCN(C2CC2)CC1 | -7.03% |
| COCCC(=O)N1C[C@H](C(C)C)[C@@H](N(C)C)C1 | 5.75% |
| COc1ccccc1Cc1cncc(N2CC(C(=O)O)C2)n1 | 2.71% |
| CN(C)C(=O)CN1CCCC(c2cncc(-c3cccc(Cl)c3)n2)C1 (stereo unspecified) | 24% |
| CCCn1nccc1NC(=O)CN1CCCC1Cn1cc(C)cn1 (stereo unspecified) | -8.09% |
| Cc1cc(CS(=O)(=O)c2ccccc2)no1 | 10.5% |
| CS(=O)(=O)c1ccc(CN2C[C@@H]3CC[C@H]2CN(c2ncccn2)C3)cc1 | 0.345% |
| Cc1ccc(-c2ccnc(NCC(O)c3ccc(O)cc3)n2)c(C)n1 (stereo unspecified) | 0.781% |
| OC1(Cn2ccc3ccncc32)CCN(Cc2ccccn2)CC1 | 2.42% |
| CN(Cc1cnccn1)C(=O)c1ccnc(OC2CCC2)c1 | 0.0711% |
| Cc1nn(C)c(N(C)C)c1CNCC(O)COc1ccc(F)cc1 (stereo unspecified) | 0.769% |
| Cc1nc(C2CCN(C(=O)c3cnc(N(C)C)nc3)CC2)c2sccn12 | -4.5% |
| CCCNC(=O)c1ccc(S(=O)(=O)NC2(COC)CCCC2)cc1 | -49.9% |
| CCOC(=O)Cc1csc(NC(=O)c2ccc(=O)[nH]n2)n1 | -1.23% |
| Cc1n[nH]c(C)c1CCC(=O)N1CCc2c(nc[nH]c2=O)C1 | -5% |
| Clc1ccc2c(c1)C=C(CNC1CCc3ncnn3C1)CO2 (stereo unspecified) | -1.19% |
| O=C1NC(c2ccccc2)=N[C@@]12CC[C@@H]1CN(Cc3ccccc3)C[C@@H]12 | -5.23% |
| Cc1ccc(C(=O)N(C)Cc2cc(Br)cs2)c(=O)[nH]1 | -0.782% |
| Cc1ccccc1Cn1cnc2oc(C)c(C(=O)O)c2c1=O | -1.49% |

| SMILES | cytotoxicity at 10 µM |
| --- | --- |
| O=C1CCN(C(=O)C2(c3ccc(F)cc3)CCCCC2)CCN1 | -7.4% |
| Cc1ncc(CNC2CCCN(Cc3noc(C4CC4)n3)C2)s1 (stereo unspecified) | -7.7% |
| Cc1ccc(C(=O)N(C)Cc2ccc3c(c2)OCO3)c(=O)[nH]1 | -12% |
| Cc1occc1C(=O)N1C[C@H]2CCCC(OCc3cccnc3)[C@H]2C1 (stereo partly specified) | 2.72% |
| COc1c(CNCc2ccc(C(=O)N(C)C(C)C)cc2)c(C)nn1C | 33.2% |
| Cc1cc(C)nc(N2CCC(c3cncc(-n4ccnc4)n3)CC2)n1 | -8.66% |
| Cn1nc(Cn2cccn2)c2c1CN(Cc1ccoc1)C2 | -3.77% |
| O=C1CC(c2ccc3c(c2)OCO3)c2snc(C(=O)O)c2N1 (stereo unspecified) | 4.43% |
| c1cncc(CN2CCO[C@@H]3CN(Cc4ccoc4)CC[C@@H]3C2)c1 | -70.9% |
| O=C(NCc1ccccc1)NCC(O)c1cccc(F)c1 (stereo unspecified) | -5.09% |
| Cc1ccc(CC(=O)N2CCOC(c3nc(C)n[nH]3)C2)cn1 (stereo unspecified) | -3.28% |
| C[C@@H]1CN(C(=O)c2ccc(=O)[nH]c2)CC[C@@]1(O)C1CCOCC1 | -1.59% |
| O=C(CCc1nnc2ccccn2c1=O)NCc1ccc2c(c1)OCO2 | -0.403% |
| Cc1ccc(OCCCSC2=NCCN2)cc1 | -9.66% |
| COc1ccc(OC)c(C(C)NC(=O)c2nn(C)c(C)c2Br)c1 (stereo unspecified) | 5.38% |
| Cc1nc(Cn2c3c(ccc2=O)CC(NC(N)=O)CC3)cs1 (stereo unspecified) | 9.79% |
| COCC1c2c(cnn2CC2CC2)CCN1Cc1nccs1 (stereo unspecified) | -1.21% |
| O=C(c1[nH]nc(C2CC2)c1Cl)N1CCCC1 | -3.78% |
| CCN(C(=O)c1ccccc1I)C1CC(=O)NC1=O (stereo unspecified) | -3.86% |
| OC(c1ccccc1)C1CCN(Cc2csc(-c3ncccn3)n2)CC1 (stereo unspecified) | -3.87% |
| c1ccc(N2CCC(c3ccncc3)CC2)cc1 | 8.45% |
| O=C1N(Cc2cccnc2)CCC12CCCN(c1ncc(F)cn1)C2 (stereo unspecified) | -1% |
| CN1CCOC(CNCc2cccc(OCc3ccccn3)c2)C1 (stereo unspecified) | -16.5% |

| SMILES | cytotoxicity at 10 µM |
| --- | --- |
| CC(C)c1nc(C(=O)N2C[C@H](C(C)C)[C@@H](N)C2)cs1 | -3.73% |
| CC(C)CN(C)Cc1nc2c(cnn2C)c(=O)[nH]1 | -12.3% |
| Cn1cccc1C(O)CNC(=O)c1ccc2nsnc2c1 (stereo unspecified) | 4.4% |
| CS(=O)(=O)CCCNc1cccc(COC2CCCCC2)c1 | 9.5% |
| Cc1cc2ncn(C(=O)N3CCCC3)c2cc1C | -6.01% |
| Cc1cccc2c1nc1n2[C@@H](CNC(=O)NC(C)C)COC1 | 0.0962% |
| O=C1CNCC(C(=O)N2CC(Oc3ccccc3Cl)C2)N1 (stereo unspecified) | 10.9% |
| CCOC(=O)C1CC2(CCCCC2)N2CCC(=O)N12 (stereo unspecified) | 2.63% |
| CC(C)(C)CC(=O)N1CCC(c2nn(CCN)c3nccnc23)C1 (stereo unspecified) | -20.9% |
| Cc1n[nH]c(C)c1NC(=O)CN1CCCC(CNC(=O)C(C)(C)C)C1 (stereo unspecified) | -4.64% |
| OC(CN1CCC(c2ccn[nH]2)CC1)c1cccc(F)c1 (stereo unspecified) | -7.64% |
| Cc1noc(C)c1CN1C[C@H](OCc2ccncc2)[C@H]2OCCC[C@H]21 | 9.98% |
| CC(C)c1nccn1-c1nccnc1C1CCCN1Cc1ccccc1 (stereo unspecified) | -0.943% |
| CC(C)Cc1cc(CC2(NCc3ccccc3Cl)COC2)no1 | -7.55% |
| Cc1cnccc1NCCn1ccnc1C1CCCCC1 | -4.2% |
| Cc1noc([C@]23COC[C@H]2CN(C(=O)COC2CCCC2)C3)n1 | -104% |
| Cc1n[nH]c(C2CN(CC(=O)NCCc3ccccc3C)CCO2)n1 (stereo unspecified) | -3.94% |
| COCC(=O)N1CC(C(=O)NCC2CC2)C2(CCOCC2)C1 (stereo unspecified) | -105% |
| O=C(C1CC1)N1CCc2c(ncnc2NCCc2nc3c(s2)CCC3)C1 | -1.05% |
